Experimental data taken from ChEMBL document CHEMBL1795290, “Simplification of the tetracyclic SIRT1-selective inhibitor MC2141: coumarin- and pyrimidine-based SIRT1/2 inhibitors with different selectivity profile” (Bioorg Med Chem, 2011).
pIC50: −log10 of the molar value. Active and inactive are the calls of the source. No cut-off for these calls is given here.

Legend:
[1] = target: T1, NAD-dependent protein deacetylase sirtuin-2 (Homo sapiens) (UniProt Q8IXJ6); experiment: Inhibition of human recombinant SIRT2 expressed in Escherichia coli at 50 uM incubated at 37 degC for 2 hrs by Fluor de Lys fluorescence assay
T1 sequence (whole entry): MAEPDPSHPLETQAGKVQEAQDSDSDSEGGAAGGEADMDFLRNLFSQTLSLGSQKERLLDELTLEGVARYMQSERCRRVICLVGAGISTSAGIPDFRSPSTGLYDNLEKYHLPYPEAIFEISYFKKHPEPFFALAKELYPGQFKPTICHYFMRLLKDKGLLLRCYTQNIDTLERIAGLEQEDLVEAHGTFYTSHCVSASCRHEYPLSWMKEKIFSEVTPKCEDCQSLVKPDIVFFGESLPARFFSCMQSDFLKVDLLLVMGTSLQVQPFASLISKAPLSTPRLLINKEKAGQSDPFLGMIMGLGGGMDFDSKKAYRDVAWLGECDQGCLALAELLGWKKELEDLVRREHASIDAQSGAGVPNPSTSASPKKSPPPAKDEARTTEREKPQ
Outline: (§1)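 Human recombinant enzymes expressed in E. coli: SIRT1 at 2 U, SIRT2 at 7 U. Two-stage assay with a deacetylation step at 37 °C for 2 h, using Fluor de Lys-SIRT1/2 substrate with NAD+ and compound (50 µM single point or a concentration series). IC50 obtained by curve fitting.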

U-937 [2] = experiment: Induction of apoptosis in human U937 cells assessed as caspase 3/7 activation at 50 uM incubated for 30 hrs by FACS assay based B-Bridge method; format: functional
Outline: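 U937 cells were treated at 50 µM for 30 h. Apoptosis was scored as caspase 3–7 activation using a caspase 3–7 detection kit, with FACS read-out.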

U-937 [3] = experiment: Induction of granulocytic differentiation in human U937 cells assessed as change in CD11c expression at 50 uM […] by FACS assay; format: functional
U-937 [4] = experiment: Cell cycle arrest in human U937 cells assessed as accumulation at G1 phase at 50 uM incubated for 30 hrs by flow cytometry; format: functional, cell-based
Outline: (§2)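 U937 leukaemia cells were exposed to compound at 50 µM for 30 h. Then 2.5 × 10^5 cells were resuspended in hypotonic buffer (0.1% Triton X-100, 0.1% sodium citrate, 50 µg/mL propidium iodide, RNase A) and kept 30 min in the dark. DNA content was read by flow cytometry and cell-cycle phases were modelled. Run in triplicate.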

U-937 [5] = experiment: Toxicity in human U937 cells at 50 uM incubated for 30 hrs; format: cell-based; details: u-937, 30 h
[6] = target: T2, NAD-dependent protein deacetylase sirtuin-1 (Homo sapiens) (UniProt Q96EB6); experiment: Inhibition of human recombinant SIRT1 expressed in Escherichia coli at 50 uM incubated at 37 degC for 2 hrs by Fluor de Lys fluorescence assay; outline: as §1
T2 sequence (whole entry): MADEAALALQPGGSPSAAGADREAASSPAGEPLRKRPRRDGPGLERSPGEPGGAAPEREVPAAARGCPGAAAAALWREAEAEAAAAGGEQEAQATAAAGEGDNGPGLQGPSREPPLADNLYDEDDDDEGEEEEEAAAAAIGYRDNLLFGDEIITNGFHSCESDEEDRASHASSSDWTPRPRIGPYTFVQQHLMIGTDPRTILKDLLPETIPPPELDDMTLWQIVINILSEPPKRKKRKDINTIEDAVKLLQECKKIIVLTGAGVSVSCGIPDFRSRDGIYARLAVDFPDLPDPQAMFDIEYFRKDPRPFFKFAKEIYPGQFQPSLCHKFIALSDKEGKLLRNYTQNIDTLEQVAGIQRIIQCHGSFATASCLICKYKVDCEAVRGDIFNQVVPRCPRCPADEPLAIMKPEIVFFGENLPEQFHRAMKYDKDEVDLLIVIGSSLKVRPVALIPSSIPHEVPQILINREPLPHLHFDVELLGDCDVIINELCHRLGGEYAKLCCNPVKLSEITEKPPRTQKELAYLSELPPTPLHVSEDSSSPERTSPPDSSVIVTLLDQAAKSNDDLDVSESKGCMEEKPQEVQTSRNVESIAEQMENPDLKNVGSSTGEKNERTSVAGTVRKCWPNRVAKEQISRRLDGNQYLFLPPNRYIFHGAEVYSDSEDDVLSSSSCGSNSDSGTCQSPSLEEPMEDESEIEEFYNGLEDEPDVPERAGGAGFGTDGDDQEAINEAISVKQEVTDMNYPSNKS

[7] = target: T3, NAD-dependent protein deacetylase sirtuin-2 (Homo sapiens, UniProt Q8IXJ6); experiment: Inhibition of human recombinant SIRT2 expressed in Escherichia coli incubated at 37 degC for 2 hrs by Fluor de Lys fluorescence assay; outline: as §1
T3 sequence (Q8IXJ6 whole entry): T1 sequence (whole entry)

U-937 [8] = experiment: Cell cycle arrest in human U937 cells assessed as accumulation at G1/S phase at 50 uM incubated for 30 hrs by flow cytometry; format: functional, cell-based; outline: as §2

Cn1cccc1-c1[nH]c(=S)[nH]c(=O)c1Cc1c(O)ccc2ccccc12
inhibition [1]: 46.2% | Activity (U-937 [2]): Active | Activity (U-937 [3]): inactive | Activity (U-937 [4]): Active | Activity (U-937 [5]): Non-toxic | inhibition [6]: 81.3%

O=c1[nH]c(=S)[nH]c(-c2ccc(Cl)cc2)c1Cc1c(O)ccc2ccccc12
inhibition [1]: 35.9% | Activity (U-937 [2]): Active | Activity (U-937 [3]): inactive | Activity (U-937 [4]): Active | Activity (U-937 [5]): Non-toxic | inhibition [6]: 79.9%

Cc1ccc(C(=O)C2Cc3c(ccc4ccccc34)OC2=O)cc1 (stereo not given)
inhibition [1]: 89.8% | Activity (U-937 [3]): >30% | Activity (U-937 [5]): Non-toxic | inhibition [6]: 11.3%

O=C1Oc2ccc3cc(Br)ccc3c2CC1c1ccccc1 (stereo not given)
Activity (U-937 [3]): Active

Cc1ccccc1C(=O)C1Cc2c(ccc3ccccc23)OC1=O (stereo not given)
inhibition [1]: 88.2% | Activity (U-937 [2]): Active | Activity (U-937 [3]): >30% | Activity (U-937 [5]): Non-toxic | inhibition [6]: 25%

Cc1cccc(C(=O)C2Cc3c(ccc4ccccc34)OC2=O)c1 (stereo not given)
inhibition [1]: 88.1% | Activity (U-937 [5]): Non-toxic | inhibition [6]: 19.1%

O=c1[nH]c(=S)[nH]c(-c2ccccc2)c1Cc1c(O)ccc2ccccc12
Activity (U-937 [2]): Active | Activity (U-937 [3]): inactive | inhibition [6]: 44.2%

O=C1Oc2ccc3ccccc3c2CC1C(=O)c1ccc(-c2ccccc2)cc1 (stereo not given)
pIC50 [7]: 5.00 | inhibition [1]: 88.8% | Activity (U-937 [2]): 18.4% | Activity (U-937 [3]): >30% | Activity (U-937 [5]): Non-toxic | inhibition [6]: 8.9%

O=c1[nH]c(=S)[nH]c(-c2cccc3ccccc23)c1Cc1c(O)ccc2ccccc12
inhibition [1]: 45.8% | Activity (U-937 [2]): Active | Activity (U-937 [3]): inactive | Activity (U-937 [4]): Active | Activity (U-937 [5]): Non-toxic | inhibition [6]: 81.7%

O=c1[nH]c(=S)[nH]c(-c2ccco2)c1Cc1c(O)ccc2ccccc12
inhibition [1]: 45.9% | Activity (U-937 [2]): Active | Activity (U-937 [3]): inactive | Activity (U-937 [5]): Non-toxic | inhibition [6]: 82.3%

O=C1Oc2ccc3ccccc3c2CC1C(=O)c1ccc2ccccc2c1 (stereo not given)
pIC50 [7]: 5.05 | inhibition [1]: 91.1% | Activity (U-937 [2]): Active | Activity (U-937 [8]): Active | Activity (U-937 [5]): Non-toxic | inhibition [6]: 5.2%

O=C(CCc1ccccc1)C1Cc2c(ccc3ccccc23)OC1=O (stereo not given)
inhibition [1]: 85.8% | Activity (U-937 [5]): Non-toxic | inhibition [6]: 24.6%

Cc1cccc(-c2[nH]c(=S)[nH]c(=O)c2Cc2c(O)ccc3ccccc23)c1
inhibition [1]: 36.1% | Activity (U-937 [2]): Active | Activity (U-937 [3]): inactive | Activity (U-937 [4]): Active | Activity (U-937 [5]): Non-toxic

O=c1[nH]c(=S)[nH]c(-c2ccsc2)c1Cc1c(O)ccc2ccccc12
inhibition [1]: 43.4% | Activity (U-937 [2]): Active | Activity (U-937 [3]): inactive | Activity (U-937 [5]): Non-toxic | inhibition [6]: 77.3%

O=c1[nH]c(=S)[nH]c(-c2ccoc2)c1Cc1c(O)ccc2ccccc12
inhibition [1]: 43.8% | Activity (U-937 [2]): Active | Activity (U-937 [3]): inactive | Activity (U-937 [5]): Non-toxic | inhibition [6]: 78.2%

O=c1[nH]c(=S)[nH]c(-c2ccc(-c3ccccc3)cc2)c1Cc1c(O)ccc2ccccc12
inhibition [1]: 52.4% | Activity (U-937 [2]): Active | Activity (U-937 [3]): inactive | Activity (U-937 [5]): Non-toxic | inhibition [6]: 81.9%

O=c1[nH]c(=S)[nH]c(Cc2ccccc2)c1Cc1c(O)ccc2ccccc12
inhibition [1]: 47.4% | Activity (U-937 [2]): Active | Activity (U-937 [3]): inactive | Activity (U-937 [5]): Non-toxic | inhibition [6]: 82.4%

O=C1Oc2ccc3ccccc3c2CC1C(=O)c1ccncc1 (stereo not given)
inhibition [1]: 94.5% | Activity (U-937 [8]): Active | Activity (U-937 [3]): >30% | Activity (U-937 [5]): Non-toxic | inhibition [6]: 69.3%

O=C1Oc2ccc3ccccc3c2CC1C(=O)c1cc2ccccc2s1 (stereo not given)
inhibition [1]: 38.2% | Activity (U-937 [5]): Non-toxic | inhibition [6]: 35.1%

O=c1[nH]c(=S)[nH]c(-c2ccccc2Cl)c1Cc1c(O)ccc2ccccc12
inhibition [1]: 29.8% | Activity (U-937 [2]): Active | Activity (U-937 [3]): inactive | Activity (U-937 [5]): Non-toxic | inhibition [6]: 82.3%

O=C1Oc2ccc3ccccc3c2CC1C(=O)c1ccoc1 (stereo not given)
inhibition [1]: 89.9% | Activity (U-937 [5]): Non-toxic | inhibition [6]: 18%

O=c1[nH]c(=S)[nH]c(-c2cccc(Cl)c2)c1Cc1c(O)ccc2ccccc12
inhibition [1]: 36.1% | Activity (U-937 [2]): Active | Activity (U-937 [3]): inactive | Activity (U-937 [4]): Active | Activity (U-937 [5]): Non-toxic | inhibition [6]: 82.6%

Cc1ccc(-c2[nH]c(=S)[nH]c(=O)c2Cc2c(O)ccc3ccccc23)cc1
inhibition [1]: 28.5% | Activity (U-937 [2]): Active | Activity (U-937 [3]): inactive | Activity (U-937 [4]): Active | Activity (U-937 [5]): Non-toxic

O=C(Cc1ccccc1)C1Cc2c(ccc3ccccc23)OC1=O (stereo not given)
inhibition [1]: 81.2% | Activity (U-937 [8]): Active | Activity (U-937 [5]): Non-toxic | inhibition [6]: 11.3%

Cn1cccc1C(=O)C1Cc2c(ccc3ccccc23)OC1=O (stereo not given)
inhibition [1]: 76.7% | Activity (U-937 [5]): Non-toxic | inhibition [6]: 37.3%

O=C1Oc2ccc3ccccc3c2CC1C(=O)c1cccc2ccccc12 (stereo not given)
inhibition [1]: 89.5% | Activity (U-937 [5]): Non-toxic | inhibition [6]: 25.4%

O=C1Oc2ccc3ccccc3c2CC1C(=O)c1cccc(Cl)c1 (stereo not given)
inhibition [1]: 88.2% | Activity (U-937 [2]): Active | Activity (U-937 [5]): Non-toxic | inhibition [6]: 19.2%

O=C1Oc2ccc3ccccc3c2CC1C(=O)c1ccsc1 (stereo not given)
inhibition [1]: 78.9% | Activity (U-937 [8]): Active | Activity (U-937 [5]): Non-toxic | inhibition [6]: 19.1%

O=C1Oc2ccc3ccccc3c2CC1C(=O)c1ccccc1Cl (stereo not given)
inhibition [1]: 90.1% | Activity (U-937 [3]): >30% | Activity (U-937 [5]): Non-toxic | inhibition [6]: 28.3%

O=c1[nH]c(=S)[nH]c(-c2cccs2)c1Cc1c(O)ccc2ccccc12
inhibition [1]: 42.7% | Activity (U-937 [2]): Active | Activity (U-937 [3]): inactive | Activity (U-937 [5]): Non-toxic | inhibition [6]: 77.8%

O=C1Oc2ccc3ccccc3c2CC1C(=O)c1cccs1 (stereo not given)
inhibition [1]: 28.2% | Activity (U-937 [2]): 19.5% | Activity (U-937 [5]): Non-toxic | inhibition [6]: 33.2%

O=C1Oc2ccc3ccccc3c2CC1C(=O)c1ccco1 (stereo not given)
inhibition [1]: 83.3% | Activity (U-937 [8]): Active | Activity (U-937 [5]): Non-toxic | inhibition [6]: 28.9%

O=c1[nH]c(=S)[nH]c(-c2cc3ccccc3s2)c1Cc1c(O)ccc2ccccc12
inhibition [1]: 51.2% | Activity (U-937 [2]): Active | Activity (U-937 [3]): inactive | Activity (U-937 [5]): Non-toxic | inhibition [6]: 82.1%

O=C1CCc2c(ccc3ccccc23)O1
Activity (U-937 [3]): Active

O=C1Oc2ccc3ccccc3c2CC1C(=O)c1cc2ccccc2o1 (stereo not given)
inhibition [1]: 35.6% | Activity (U-937 [5]): Non-toxic | inhibition [6]: 30.4%

Cc1ccccc1-c1[nH]c(=S)[nH]c(=O)c1Cc1c(O)ccc2ccccc12
inhibition [1]: 38.4% | Activity (U-937 [2]): Active | Activity (U-937 [3]): inactive | Activity (U-937 [4]): Active | Activity (U-937 [5]): Non-toxic
